# Measurements gathered from unrelated publications.
# Compare with care: the assays were run in different laboratories.
# Target: MAP kinase-activated protein kinase 5 (MAPKAPK5, Homo sapiens, UniProt Q8IW41)
# Sequence (Q8IW41 1-473, as in one of the studies): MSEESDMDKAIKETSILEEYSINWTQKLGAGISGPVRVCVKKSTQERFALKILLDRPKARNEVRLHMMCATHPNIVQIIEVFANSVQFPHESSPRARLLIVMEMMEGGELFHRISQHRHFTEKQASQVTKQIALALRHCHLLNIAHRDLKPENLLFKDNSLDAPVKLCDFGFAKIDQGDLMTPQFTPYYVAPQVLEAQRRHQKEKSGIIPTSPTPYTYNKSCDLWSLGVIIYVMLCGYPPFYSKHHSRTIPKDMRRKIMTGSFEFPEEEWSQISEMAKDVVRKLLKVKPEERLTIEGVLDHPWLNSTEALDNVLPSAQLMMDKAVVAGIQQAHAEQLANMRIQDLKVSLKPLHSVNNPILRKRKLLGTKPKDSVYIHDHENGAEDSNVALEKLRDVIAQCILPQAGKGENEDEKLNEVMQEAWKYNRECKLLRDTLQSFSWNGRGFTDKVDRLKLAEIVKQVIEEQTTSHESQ
SMILES,assay,conditions,endpoint,value
COc1cc(Cl)c(C(=O)N[C@@H](CN[C@H]2CC[C@@H](N)CC2)Cc2ccc(C#N)cc2)cc1-c1ccc(CN[C@H](C)c2ccc(C)cc2)o1,"enzyme activity, inhibitor",1 µM,remaining activity,89%
Cc1ccc(Nc2nccc(N(C)c3ccc4c(C)n(C)nc4c3)n2)cc1S(N)(=O)=O,"enzyme activity, inhibitor",0.3 µM,inhibition,-3%
N#CCCc1ccc2c(c1)-c1[nH]c3ccc([N+](=O)[O-])cc3c1CC(=O)N2,cell-free assay,0.5 µM,remaining signal,94.3%
O=C(CSc1nc2nccnc2c(=O)n1CCc1ccccc1)Nc1nccs1,"enzyme activity, inhibitor",10 µM,inhibition,-2%
Cc1nc(Cc2cccc(C(F)(F)F)c2)sc1-c1ccc(C(N)=O)nc1,"cell-free assay, competition with immobilised ligand",1 µM,remaining binding,100%
Cc1sc(C(=O)NC2COC2)cc1-n1cc(NC(=O)Nc2c(F)cccc2Cl)cn1,"enzyme activity, inhibitor",10 µM,remaining activity,96.5%
COc1cc2ncnc(Nc3ccc(Oc4ccccc4)c(C)c3C)c2cc1OC,"enzyme activity, inhibitor",1 µM,inhibition,-1%
CCN(CC)CCNC(=O)c1c(C)[nH]c(/C=C2\C(=O)Nc3ccc(F)cc32)c1C,cell-free assay,0.5 µM,remaining signal,82.7%
C[C@H](c1ccc(F)cc1)N(Cc1cccc(C(=O)O)c1)C(=O)c1cnc2ccccc2c1,"cell-free assay, competition with immobilised ligand",1 µM,remaining binding,96%
CC(C)(O)[C@H]1CC[C@H](Nc2ccc3ncc(-c4cccc(C(F)(F)F)c4)n3n2)CC1,"enzyme activity, inhibitor",1 µM,remaining activity,105%
Cc1cc(NC(=O)c2cccc3cc(-c4cccc5[nH]nc(N)c45)ccc23)ccc1F,"enzyme activity, inhibitor",0.1 µM,activity vs control,103%
FC(F)(F)Oc1cccc(-c2cnc3ccc(-c4ccncc4)nn23)c1,"enzyme activity, inhibitor, radiometric",5 µM,activity vs control,85%
CCCS(=O)(=O)Nc1ccc(F)c(C(=O)c2c[nH]c3ncc(-c4ccc(Cl)cc4)cc23)c1F,"enzyme activity, inhibitor",1 µM,inhibition,< 10%
Oc1cccc(-c2nc(N3CCOCC3)c3oc4ncccc4c3n2)c1,"enzyme activity, inhibitor",10 µM,remaining activity,77%
CC(C)(C)c1nc2c(s1)c1nc(N)ncc1c1ccc(NS(=O)(=O)c3c(F)cccc3F)c(F)c12,"enzyme activity, inhibitor, radiometric",1 µM,remaining activity,83%
Cc1nc(C2CCN(C(=O)c3ccc(OC(F)(F)F)cc3N)CC2)c2ncc(N3CCN(C)CC3)cc2n1,"cell-free assay, competition with immobilised ligand",1 µM,remaining binding,94%
Nc1ncnc2occ(-c3ccc(NC(=O)Nc4cc(C(F)(F)F)ccc4F)cc3)c12,"cell-free assay, inhibitor",20 µM,remaining signal,58%
CNCc1ccc(-c2cc(-c3nc(-c4ccc(S(=O)(=O)C(C)C)cc4)cnc3N)on2)cc1,"enzyme activity, inhibitor",2 µM,inhibition,0%
Cn1c(=O)n(-c2ccc(C(C)(C)C#N)cc2)c2c3cc(-c4cnc5ccccc5c4)ccc3ncc21,"enzyme activity, inhibitor",10 µM,remaining activity,93%
CN([C@@H]1CCc2c(CC(=O)O)c3cc(S(C)(=O)=O)ccc3n2C1)S(=O)(=O)c1ccc(F)cc1,"cell-free assay, competition with immobilised ligand",1 µM,remaining binding,100%
Cc1cnc(NC2CCOCC2)nc1-n1cnc(C(=O)NC(CN)c2cc(F)cc(Cl)c2)c1 (stereo not shown),"enzyme activity, inhibitor, radiometric",1 µM,remaining activity,114%
COc1ccc(COc2ccc(Cc3cnc(N)nc3N)cc2OC)cc1,cell-free assay,0.5 µM,remaining signal,87.5%
Cn1cnc(Br)c1C1=CN(c2ncnc3[nH]cnc23)CCS1,"enzyme activity, inhibitor, radiometric",2 µM,inhibition,15.2%
Nc1cnc(N2CCc3cc(S(=O)(=O)Nc4c(F)cc(Cl)cc4F)cc(N4CCCC4=O)c32)nc1,"cell-free assay, competition with immobilised ligand",1 µM,remaining binding,92%
CNc1cccc2cc(C(=O)Nc3ccc(C(=O)O)cc3)c(=O)[nH]c12,"enzyme activity, inhibitor",10 µM,inhibition,20%
Oc1ccc(-c2nc(-c3ccncc3)c(-c3ccc(F)cc3)[nH]2)cc1,cell-free assay,0.5 µM,remaining signal,102%
COc1cc(/C=C/C(=O)CC(=O)/C=C/c2ccc(O)c(OC)c2)ccc1O,"enzyme activity, inhibitor",1 µM,activity vs control,101%
COc1cc(Nc2cnc(C#N)c(O[C@H](C)CN(C)C)n2)ncc1-c1cnn(C)c1,"enzyme activity, inhibitor, radiometric",1 µM,remaining activity,78%
CO[C@@H](C)c1c(Nc2ccc([C@H](N(C)C(=O)C3CCS(=O)(=O)CC3)C(F)(F)F)cc2)cnc2cc(Cl)nn12,"cell-free assay, competition with immobilised ligand",1 µM,remaining binding,100%
Nc1nc(Nc2ccccc2)sc1C(=O)c1c(F)cccc1F,"enzyme activity, inhibitor",10 µM,remaining activity,63%
Cc1cc(-n2nc(Cc3cc(F)cc(C(F)(F)F)c3)nc2C)ccc1C(N)=O,"cell-free assay, competition with immobilised ligand",1 µM,remaining binding,100%
O=C(Nc1cnn(-c2csc(C(=O)NC3COC3)c2)c1)Nc1ccccc1Cl,"enzyme activity, inhibitor",5 µM,remaining activity,92.8%
CNC(=O)Nc1ccc2c(c1)CC[C@@]21OC(=O)N(CC(=O)N(Cc2ccc(F)cc2)[C@@H](C)C(F)(F)F)C1=O,"cell-free assay, competition with immobilised ligand",1 µM,remaining binding,82%
CNC(=O)c1cc(Oc2ccc(NC(=O)Nc3ccc(Cl)c(C(F)(F)F)c3)cc2)ccn1,"enzyme activity, inhibitor",10 µM,inhibition,66%
